Reference: ChEMBL document CHEMBL6115053, “Optimization and Characterization of N-Acetamide Indoles as Antimalarials That Target PfATP4” (J Med Chem, 2025)
Converted amounts (≈) assume the structure as drawn. The source made the active and inactive calls. No cut-off for these calls is given here.

What was measured:
Plasmodium falciparum [1] = experiment: Antiplasmodial activity against asexual Plasmodium falciparum 3D7 infected in human […] cells assessed as reduction in parasite growth measured for 72 hrs by LDH assay; format: functional, organism-based; conditions: 3D7, 72 h
HepG2 = experiment: Cytotoxicity against human HepG2 cells assessed as inhibition of cell growth incubated for 48 hrs by celltiterglo assay; format: toxicity, cell-based; conditions: hepg2, 48 h
[2] = Aqueous solubility in PBS buffer at pH 7.4; format: physicochemical
[3] = Metabolic stability in human liver microsome assessed as intrinsic clearance; format: ADME; conditions: microsomes
[4] = Metabolic stability in mouse liver microsome assessed as intrinsic clearance; format: ADME; conditions: microsomes
[5] = Metabolic stability in rat hepatocyte […] assessed as intrinsic clearance measured per 10^6 cells; format: ADME, cell-based; conditions: hepatocytes
[6] = Lipophilicity, logD of compound at pH 7.4 by shake-flask method; format: physicochemical; conditions: buffer
Plasmodium falciparum [7] = experiment: Antimalarial activity against synchronized-ring stage Plasmodium falciparum 3D7 assessed as reduction in parasitemia at 10 times EC50 measured at 72 hrs post-treatment by LDH assay; format: functional, organism-based
How it was run: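 Parasite reduction ratio assay in P. falciparum 3D7 with an LDH read-out. Means and SDs were taken from three replicate experiments.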

Plasmodium falciparum [8] = experiment: Antiplasmodial activity against Plasmodium falciparum 3D7 infected in RBC assessed as reduction in parasite growth measured for 8 hrs by Giemsa-staining based microscopic analysis; format: functional, organism-based
How it was run: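 Giemsa-stained thin smears were read at 8 h and the percentages of extracellular and intracellular parasites counted, compared with untreated parasites at 0 h.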

Plasmodium falciparum [9] = experiment: Antiplasmodial activity against Plasmodium falciparum 3D7 infected in human […] cells incubated for 72 hrs; format: functional, organism-based; conditions: 3D7, 72 h
Plasmodium falciparum [10] = experiment: Antiplasmodial activity against multidrug-resistant Plasmodium falciparum Dd2 harboring plasmodium falciparum ATP4 I398F/P990R/D1247Y mutant by SYBR green staining based analysis; format: functional, organism-based
Plasmodium falciparum [11] = experiment: Antiplasmodial activity against multidrug-resistant Plasmodium falciparum Dd2 harboring plasmodium falciparum ATP4 G358S mutant by SYBR green staining based analysis; format: functional, organism-based
Plasmodium falciparum [12] = experiment: Antiplasmodial activity against N-(2,6-difluorophenyl)-2-(6-(5-methyl-1,3,4-oxadiazol-2-yl)-1H-indol-1-yl)acetamide-resistant Plasmodium falciparum Dd2 harboring plasmodium falciparum ATP4 F156L mutant by SYBR green staining based analysis; format: functional, organism-based
Plasmodium falciparum [13] = experiment: Antiplasmodial activity against N-(2,6-difluorophenyl)-2-(6-(5-methyl-1,3,4-oxadiazol-2-yl)-1H-indol-1-yl)acetamide-resistant Plasmodium falciparum Dd2 harboring plasmodium falciparum ATP4 D425E mutant by SYBR green staining based analysis; format: functional, organism-based
Plasmodium falciparum [14] = experiment: Antiplasmodial activity against N-(2,6-difluorophenyl)-2-(6-(5-methyl-1,3,4-oxadiazol-2-yl)-1H-indol-1-yl)acetamide-resistant Plasmodium falciparum Dd2 harbouring ATP4 genome with 2.8 fold CNV by SYBR green staining based analysis; format: functional, organism-based
Plasmodium falciparum [15] = experiment: Antimalarial activity against trophozoite stage Plasmodium falciparum 3D7 at 10 times EC50 incubated for 48 hrs by SYBR Green dye based analysis; format: functional, organism-based
[16] = target: T1, P-type sodium-transporting ATPase4 (Plasmodium falciparum (isolate 3D7), UniProt A0A143ZZK9); experiment: Inhibition of Plasmodium falciparum 3D7 ATP4
T1 sequence (A0A143ZZK9 whole entry): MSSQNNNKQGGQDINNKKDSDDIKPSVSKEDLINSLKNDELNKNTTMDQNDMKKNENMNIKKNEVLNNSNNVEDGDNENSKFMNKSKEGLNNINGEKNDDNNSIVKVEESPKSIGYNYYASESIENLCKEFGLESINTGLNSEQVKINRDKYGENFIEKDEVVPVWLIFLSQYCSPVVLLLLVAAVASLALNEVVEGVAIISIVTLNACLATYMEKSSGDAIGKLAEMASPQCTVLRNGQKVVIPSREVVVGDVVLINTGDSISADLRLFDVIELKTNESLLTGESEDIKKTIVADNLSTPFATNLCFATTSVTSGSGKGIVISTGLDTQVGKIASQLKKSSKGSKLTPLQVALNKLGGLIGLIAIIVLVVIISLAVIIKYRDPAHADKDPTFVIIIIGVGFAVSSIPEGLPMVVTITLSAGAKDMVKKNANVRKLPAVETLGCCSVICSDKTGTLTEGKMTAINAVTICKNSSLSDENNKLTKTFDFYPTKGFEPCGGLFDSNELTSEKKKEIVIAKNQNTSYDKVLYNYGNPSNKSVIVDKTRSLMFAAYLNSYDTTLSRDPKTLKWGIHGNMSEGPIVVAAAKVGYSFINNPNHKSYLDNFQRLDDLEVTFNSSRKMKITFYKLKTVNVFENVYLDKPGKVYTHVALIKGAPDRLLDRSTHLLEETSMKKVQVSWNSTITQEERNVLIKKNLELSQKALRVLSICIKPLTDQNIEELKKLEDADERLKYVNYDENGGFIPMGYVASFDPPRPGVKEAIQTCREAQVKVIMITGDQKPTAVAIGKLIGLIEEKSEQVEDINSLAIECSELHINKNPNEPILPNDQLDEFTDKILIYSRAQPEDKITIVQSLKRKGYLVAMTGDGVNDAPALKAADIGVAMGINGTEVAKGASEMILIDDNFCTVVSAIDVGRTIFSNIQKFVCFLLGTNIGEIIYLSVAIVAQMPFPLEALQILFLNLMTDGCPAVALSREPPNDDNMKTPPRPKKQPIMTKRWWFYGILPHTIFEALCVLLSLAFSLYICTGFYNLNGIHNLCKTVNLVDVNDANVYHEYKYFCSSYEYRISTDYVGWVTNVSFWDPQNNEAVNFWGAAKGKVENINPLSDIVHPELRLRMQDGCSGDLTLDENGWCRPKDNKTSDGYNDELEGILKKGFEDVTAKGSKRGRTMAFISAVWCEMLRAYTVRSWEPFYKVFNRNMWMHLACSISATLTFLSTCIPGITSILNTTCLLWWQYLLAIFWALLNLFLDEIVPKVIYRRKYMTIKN

Plasmodium falciparum [17] = experiment: Antiplasmodial activity against wild type Plasmodium falciparum 3D7 incubated for 48 hrs; format: functional, organism-based; conditions: 3D7, 48 h
Plasmodium knowlesi = experiment: Antiplasmodial activity against wild type Plasmodium knowlesi YH1 incubated for 30 hrs by SYBR staining based flow cytometry assay; format: functional, organism-based; conditions: YH1, 30 h
Plasmodium falciparum [18] = experiment: Antiplasmodial activity against multi-drug resistant Plasmodium falciparum Dd2; format: functional, organism-based
Plasmodium falciparum [19] = experiment: Antiplasmodial activity against multidrug resistant Plasmodium falciparum W2mef incubated for 48 hrs by SYBR staining based fluorometer assay; format: functional, organism-based
Plasmodium falciparum [20] = experiment: Antiplasmodial activity against multidrug resistant Plasmodium falciparum 7G8 incubated for 48 hrs by SYBR staining based fluorometer assay; format: functional, organism-based; conditions: 7G8, 48 h
Plasmodium falciparum [21] = experiment: Antiplasmodial activity against multidrug resistant Plasmodium falciparum Cam3.1 incubated for 48 hrs by SYBR staining based fluorometer assay; format: functional, organism-based; conditions: Cam3.1, 48 h
[22] = target: T2, P-type sodium-transporting ATPase4 (Plasmodium falciparum (isolate 3D7)) (UniProt A0A143ZZK9); experiment: Inhibition of Plasmodium falciparum 3D7 ATP4 assessed as reduction in Na+-ATPase activity at 2 uM incubated for 10 mins under high [Na+] condition in absence of KAE609
T2 sequence (whole entry): T1 sequence (A0A143ZZK9 whole entry)

Plasmodium falciparum [23] = experiment: Antiplasmodial activity against Plasmodium falciparum 3D7 infected in RBC assessed as reduction in nucleotide level at 5 nM incubated for 5 hrs by LC-MS analysis; format: functional, organism-based
Plasmodium falciparum [24] = experiment: Antiplasmodial activity against Plasmodium falciparum 3D7 infected in RBC assessed as reduction in pyrimidine-deoxyribonucleotides level at 5 nM incubated for 5 hrs by LC-MS analysis; format: functional, organism-based
Plasmodium falciparum [25] = experiment: Antiplasmodial activity against Plasmodium falciparum 3D7 infected in RBC assessed as reduction in deoxythymidine triphosphate level at 5 nM incubated for 5 hrs by LC-MS analysis; format: functional, organism-based
Plasmodium falciparum [26] = experiment: Antiplasmodial activity against Plasmodium falciparum 3D7 infected in RBC assessed as reduction in deoxythymidine diphosphate level at 5 nM incubated for 5 hrs by LC-MS analysis; format: functional, organism-based
Plasmodium falciparum [27] = experiment: Antiplasmodial activity against Plasmodium falciparum 3D7 infected in RBC assessed as reduction in deoxycytidine monophosphate level at 5 nM incubated for 5 hrs by LC-MS analysis; format: functional, organism-based
Plasmodium falciparum [28] = experiment: Antimalarial activity against Plasmodium falciparum NF54 infected assessed as inhibition of male gamete formation incubated for 48 hrs by automated bright field microscopic analysis; format: functional, organism-based; conditions: NF54, 48 h
Plasmodium falciparum [29] = experiment: Antimalarial activity against Plasmodium falciparum NF54 infected assessed as inhibition of female gamete formation incubated for 48 hrs by automated bright field microscopic analysis; format: functional, organism-based; conditions: NF54, 48 h

| SMILES | EC50 (Plasmodium falciparum [1]) | CC50 (HepG2) | solubility kinetic [2] | intrinsic clearance (CLint) [3] | intrinsic clearance (CLint) [4] | intrinsic clearance (CLint) [5] | logD [6] | EC50 (Plasmodium falciparum [17]) | EC50 (Plasmodium falciparum [18]) | EC50 (Plasmodium falciparum [19]) | EC50 (Plasmodium falciparum [21]) | further results |
| --- | --- | --- | --- | --- | --- | --- | --- | --- | --- | --- | --- | --- |
| COc1cc(NC(=O)Cn2cc(Cl)c3ccc(-c4cnn(C)c4)cc32)cc(OC)c1OC | 0.049 µM | > 40 µM | 2.5 µM (≈ 1.14 µg/mL) | 15 µL/min/mg | 53 µL/min/mg | < 1 uL/min/10^6 cells | 4.2 | – | – | – | – | – |
| CCN(CC)CCCC(C)Nc1ccnc2cc(Cl)ccc12 (stereo unspecified) | – | – | – | – | – | – | – | – | – | – | – | Activity (Plasmodium falciparum [7]): Active; Activity (Plasmodium falciparum [8]): Active |
| Cn1cc(-c2ccc3ccn(CC(=O)Nc4ccccc4Cl)c3c2)cn1 | 0.593 µM | > 40 µM | 4.1 µM (≈ 1.5 µg/mL) | > 462 µL/min/mg | – | 91 uL/min/10^6 cells | 3.6 | 0.236 µM | 0.385 µM | 0.279 µM | 0.476 µM | EC50 (Plasmodium falciparum [9]): 0.409 µM; EC50 (Plasmodium falciparum [10]): 2.51 µM; EC50 (Plasmodium falciparum [11]): 1.65 µM; EC50 (Plasmodium falciparum [12]): 0.803 µM; EC50 (Plasmodium falciparum [13]): 0.892 µM; EC50 (Plasmodium falciparum [14]): 1.16 µM; Activity (Plasmodium falciparum [15]): Active; IC50 [16]: 0.79 µM; EC50 (Plasmodium knowlesi): 0.661 µM; EC50 (Plasmodium falciparum [20]): 0.526 µM; inhibition [22]: Active |
| COc1cc(NC(=O)Cn2cc(Cl)c3cc(F)c(-c4cn(C)nc4C)cc32)cc(OC)c1OC | 0.108 µM | > 40 µM | 2.5 µM (≈ 1.22 µg/mL) | 64 µL/min/mg | 73 µL/min/mg | 5.7 uL/min/10^6 cells | 4.8 | – | – | – | – | – |
| Cn1cc(-c2ccc3c(Cl)cn(CC(=O)Nc4ccccc4Cl)c3c2)cn1 | 0.138 µM | > 40 µM | < 2.5 µM | 65 µL/min/mg | 177 µL/min/mg | 29 uL/min/10^6 cells | 4.6 | – | – | – | – | – |
| COc1cc(NC(=O)Cn2ccc3ccc(-c4cn(C)nc4C)cc32)cc(OC)c1OC | 0.1 µM | > 40 µM | 8.6 µM (≈ 3.74 µg/mL) | 105 µL/min/mg | 207 µL/min/mg | 11 uL/min/10^6 cells | 3.2 | – | – | – | – | – |
| COc1cc(NC(=O)Cn2ccc3ccc(-c4nnc(C)o4)cc32)cc(OC)c1OC | 0.2 µM | > 40 µM | 5.1 µM (≈ 2.15 µg/mL) | 42 µL/min/mg | 69 µL/min/mg | 8.9 uL/min/10^6 cells | 2.7 | 0.073 µM | 0.099 µM | 0.077 µM | 0.124 µM | Activity (Plasmodium falciparum [23]): inactive; Activity (Plasmodium falciparum [24]): inactive; Activity (Plasmodium falciparum [25]): inactive; Activity (Plasmodium falciparum [26]): inactive; Activity (Plasmodium falciparum [27]): inactive; EC50 (Plasmodium knowlesi): 0.195 µM; EC50 (Plasmodium falciparum [20]): 0.165 µM; EC50 (Plasmodium falciparum [28]): 1.5 µM; EC50 (Plasmodium falciparum [29]): 3.4 µM |
| CCc1nc(N)nc(N)c1-c1ccc(Cl)cc1 | – | – | – | – | – | – | – | – | – | – | – | Activity (Plasmodium falciparum [7]): Active |
| O[C@@H](c1cc(C(F)(F)F)nc2c(C(F)(F)F)cccc12)[C@H]1CCCCN1 (racemic) [(S,R)-MEFLOQUINE] | – | – | – | – | – | – | – | 0.023 µM | 0.035 µM | 0.064 µM | 0.009 µM | – |
